Test results: ChEMBL document CHEMBL1156459, “Discovery of a small molecule antagonist of the parathyroid hormone receptor by using an N-terminal parathyroid hormone peptide probe” (Proc Natl Acad Sci U S A, 2007)
Active and inactive are the calls of the source. No cut-off for these calls is given here. Square brackets hold non-standard residues; d marks the D form. Peptide text beside a SMILES is read from it. * marks the point of attachment. X1 = O=C(c1ccccc1-c1c2ccc(=O)cc-2oc2cc(O)ccc12)*; hArg = N=C(N)NCCCC[C@H](N)C(=O)O; Nle = CCCC[C@H](N)C(=O)O; Aib = CC(C)(N)C(=O)O

Columns and labels:
[1] = target: T1, Parathyroid hormone/parathyroid hormone-related peptide receptor (Homo sapiens, UniProt Q03431); assay: Displacement of [125I]DPC-AJ1951 from PTH/PTH-related peptide receptor expressed in HKRK-B28 cells; assay type: cell-based
T1 sequence (Q03431 whole entry): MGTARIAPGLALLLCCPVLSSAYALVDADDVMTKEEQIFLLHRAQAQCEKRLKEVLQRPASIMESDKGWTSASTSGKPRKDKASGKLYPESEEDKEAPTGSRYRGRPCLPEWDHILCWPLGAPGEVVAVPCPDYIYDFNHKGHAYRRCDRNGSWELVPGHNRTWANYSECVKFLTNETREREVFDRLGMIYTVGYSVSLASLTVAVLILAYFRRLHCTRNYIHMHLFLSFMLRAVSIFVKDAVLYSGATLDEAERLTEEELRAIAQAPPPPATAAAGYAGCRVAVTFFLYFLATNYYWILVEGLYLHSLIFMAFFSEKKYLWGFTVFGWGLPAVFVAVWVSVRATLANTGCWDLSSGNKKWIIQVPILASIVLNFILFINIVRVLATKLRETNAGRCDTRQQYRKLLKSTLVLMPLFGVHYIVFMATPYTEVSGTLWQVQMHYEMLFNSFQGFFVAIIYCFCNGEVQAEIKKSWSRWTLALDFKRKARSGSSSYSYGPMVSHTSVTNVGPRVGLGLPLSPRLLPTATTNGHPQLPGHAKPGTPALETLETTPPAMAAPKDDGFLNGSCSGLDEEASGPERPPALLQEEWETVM
Procedure, shortened: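 Whole HKRK-B28 cells plated at 30,000/well and incubated overnight at 37°C, 5% CO2. Incubated 3 h at room temperature, washed three times, bound radioactivity counted by scintillation.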

[2] = target: T1, Parathyroid hormone/parathyroid hormone-related peptide receptor; assay: Activity at human PTH/PTH-related peptide receptor expressed in SAOS2 cells assessed as cAMP formation; assay type: functional, cell-based, SAOS-2
Procedure, shortened: (§1)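 Nonconfluent cells grown at 37°C in DMEM with 10% FBS, refed 12–24 h before assay. Rinsed with warm PBS, detached with prewarmed EDTA (37°C, 5–10 min), spun at 300 × g for 5 min. Resuspended in HBSS/5 mM Hepes/0.1% BSA/0.5 mM IBMX, pH 7.4. cAMP read by AlphaScreen.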

[3] = target: T1, Parathyroid hormone/parathyroid hormone-related peptide receptor; assay: Activity at human PTH/PTH-related peptide receptor expressed in HEK293 cells assessed as induction of luciferase activity by CRE-luciferase reporter assay; assay type: functional, cell-based
[4] = target: T2, Parathyroid hormone/parathyroid hormone-related peptide receptor (Rattus norvegicus, UniProt P25961); assay: Activity at rat PTH/PTH-related peptide receptor expressed in rat UMR106 cells assessed as cAMP formation; assay type: functional, cell-based; procedure, shortened: as §1
T2 sequence (P25961 whole entry): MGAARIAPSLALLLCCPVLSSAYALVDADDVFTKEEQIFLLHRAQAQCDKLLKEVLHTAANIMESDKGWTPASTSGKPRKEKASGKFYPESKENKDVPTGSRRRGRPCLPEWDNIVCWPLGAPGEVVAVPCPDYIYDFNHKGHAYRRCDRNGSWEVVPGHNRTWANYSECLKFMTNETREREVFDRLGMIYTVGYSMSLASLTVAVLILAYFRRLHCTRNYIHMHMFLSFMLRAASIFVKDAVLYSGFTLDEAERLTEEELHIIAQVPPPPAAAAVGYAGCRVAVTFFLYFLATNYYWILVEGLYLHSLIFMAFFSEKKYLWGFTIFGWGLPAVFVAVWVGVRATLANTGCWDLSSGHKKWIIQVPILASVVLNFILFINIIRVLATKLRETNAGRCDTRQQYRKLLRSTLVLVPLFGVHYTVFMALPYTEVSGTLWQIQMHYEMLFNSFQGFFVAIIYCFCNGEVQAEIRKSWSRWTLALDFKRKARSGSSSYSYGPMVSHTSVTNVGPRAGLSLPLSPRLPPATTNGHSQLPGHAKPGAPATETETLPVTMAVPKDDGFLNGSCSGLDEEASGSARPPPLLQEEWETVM

Mus musculus = species on record: Mus musculus; assay: Inhibition of bone mineralization in embryonic mouse metatarsal; assay type: functional

Structure (SMILES) | IC50 [1] | EC50 [2] | EC50 [3] | EC50 [4] | Activity (Mus musculus)
CCCC[C@H](NC(=O)[C@H](CC(C)C)NC(=O)[C@H](CCC(N)=O)NC(=O)[C@@H](NC(=O)[C@H](CCC(=O)O)NC(=O)[C@H](C)NC(=O)[C@@H](NC(=O)[C@H](C)N)C(C)C)[C@@H](C)CC)C(=O)N[C@@H](Cc1cnc[nH]1)C(=O)N[C@@H](CCC(N)=O)C(=O)N[C@@H](CCCCNC(=N)N)C(=O)N[C@@H](C)C(=O)N[C@@H](CCCCN)C(=O)N[C@@H](Cc1ccc(O)cc1)C(N)=O (H-AVAEIQL[Nle]HQ[hArg]AKY-NH2) | 10600 nM | 1430 nM | 13 nM | 344 nM | –
CC[C@H](C)[C@H](NC(=O)[C@H](CCC(=O)O)NC(=O)C(C)(C)NC(=O)[C@@H](NC(=O)C(C)(C)N)C(C)C)C(=O)N[C@@H](CCC(N)=O)C(=O)N[C@@H](CC(C)C)C(=O)N[C@@H](CCSC)C(=O)N[C@@H](Cc1cnc[nH]1)C(=O)N[C@@H](CCC(N)=O)C(=O)N[C@@H](CCCCNC(=N)N)C(=O)N[C@@H](C)C(=O)N[C@@H](CCCCN)C(=O)N[C@@H](Cc1c[nH]c2ccccc12)C(=O)O (H-[Aib]V[Aib]EIQLMHQ[hArg]AKW-OH) | – | – | – | – | Active
CCCC[C@H](NC(=O)[C@H](CC(C)C)NC(=O)[C@H](CCC(N)=O)NC(=O)[C@@H](NC(=O)[C@H](CCC(=O)O)NC(=O)C(C)(C)NC(=O)[C@@H](NC(=O)C(C)(C)N)C(C)C)[C@@H](C)CC)C(=O)N[C@@H](Cc1cnc[nH]1)C(=O)N[C@@H](CCC(N)=O)C(=O)N[C@@H](CCCNC(=N)N)C(=O)N[C@@H](C)C(=O)N[C@@H](CCCCNC(=O)c1ccccc1-c1c2ccc(=O)cc-2oc2cc(O)ccc12)C(=O)N[C@@H](Cc1ccc(O)cc1)C(N)=O (H-[Aib]V[Aib]EIQL[Nle]HQRAK(X1)Y-NH2) | 13.5 nM | 7.2 nM | 0.92 nM | – | –
CCCC[C@H](NC(=O)[C@H](CC(C)C)NC(=O)[C@H](CCC(N)=O)NC(=O)[C@@H](NC(=O)[C@H](CCC(=O)O)NC(=O)C(C)(C)NC(=O)[C@@H](NC(=O)C(C)(C)N)C(C)C)[C@@H](C)CC)C(=O)N[C@@H](Cc1cnc[nH]1)C(=O)N[C@@H](CCC(N)=O)C(=O)N[C@@H](CCCN=C(N)N)C(=O)N[C@@H](C)C(=O)N[C@@H](CCCCN)C(=O)N[C@@H](Cc1ccc(O)cc1)C(=O)N[C@@H](CCCCNC(=O)c1ccccc1-c1c2ccc(=O)cc-2oc2cc(O)ccc12)C(N)=O (H-[Aib]V[Aib]EIQL[Nle]HQRAKYK(X1)-NH2) | 98.2 nM | 20 nM | 1.1 nM | – | –
CCCC[C@H](NC(=O)[C@H](CC(C)C)NC(=O)[C@H](CCC(N)=O)NC(=O)[C@@H](NC(=O)[C@H](CCC(=O)O)NC(=O)C(C)(C)NC(=O)[C@@H](NC(=O)C(C)(C)N)C(C)C)[C@@H](C)CC)C(=O)N[C@@H](Cc1cnc[nH]1)C(=O)N[C@@H](CCC(N)=O)C(=O)N[C@@H](CCCCN=C(N)N)C(=O)N[C@@H](C)C(=O)N[C@@H](CCCCN)C(=O)N[C@@H](Cc1ccc(O)cc1)C(N)=O (H-[Aib]V[Aib]EIQL[Nle]HQ[hArg]AKY-NH2) | 7.2 nM | – | 0.06 nM | – | –
